Assay results taken from ChEMBL document CHEMBL1139798, “Synthesis of chlorogenic acid derivatives with promising antifungal activity” (Bioorg Med Chem, 2007).
In brackets after ≈: the same amount, converted by molar mass.

Key:
[1] = Lethality in brine shrimp at 100 ug/ml; type: organism-based; conditions: artemia, in vivo; read-out: Activity
Cryptococcus neoformans = test: Antifungal activity against Cryptococcus neoformans ATCC 32045 after 48 to 72 hrs; type: functional
Outline: (§1)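 Broth dilution following NCCLS guidelines. Final compound concentrations ran from 0.12 to 64. MIC was taken as the lowest concentration giving 80% inhibition of growth relative to the drug-free control.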

Candida albicans = test: Antifungal activity against Candida albicans ATCC 90028 after 18 to 24 hrs; type: functional; outline: as §1
Aspergillus fumigatus = test: Antifungal activity against Aspergillus fumigatus ATCC 13073 after 48 hrs; type: functional; conditions: ATCC 13073, 48 h; outline: as §1
Pichia kudriavzevii = test: Antifungal activity against Candida krusei ATCC 6258; type: functional

Structure (SMILES) | mortality at 100 ug/ml [1] | MIC (Cryptococcus neoformans) | MIC (Candida albicans) | MIC (Aspergillus fumigatus) | MIC (Pichia kudriavzevii)
CCCCCCCCOc1ccc(NC(=O)C(CCCNC(=O)OC(C)(C)C)NC(=O)[C@]2(O)C[C@@H](O)[C@@H](O)[C@H](OC(=O)CCc3ccc(O)c(O)c3)C2)cc1 (stereo not given in full) | 21.1% | 4 µg/mL (≈ 5.17 µM) | > 64 µg/mL | > 64 µg/mL | 
CCCCCCCCOc1ccc(NC(=O)C(CCCN)NC(=O)[C@]2(O)C[C@@H](O)[C@@H](O)[C@H](OC(=O)CCc3ccc(O)c(O)c3)C2)cc1 (stereo not given in full) | 10.5% | 8 µg/mL (≈ 11.9 µM) | 16 µg/mL (≈ 23.7 µM) | 64 µg/mL (≈ 95 µM) | 
CCCCCCCCOc1ccc(NC(=O)C(CCCNC(=O)OC(C)(C)C)NC(=O)[C@@]2(O)C[C@@H](OC(=O)/C=C/c3ccc(O)cc3)[C@@H]3OC(C)(C)O[C@@H]3C2)cc1 (stereo not given in full) | 0% | > 64 µg/mL | > 64 µg/mL | > 64 µg/mL | 
CCCCCCCCOc1ccc(NC(=O)C(CCCNC(=O)OC(C)(C)C)NC(=O)[C@]2(O)C[C@@H](O)[C@@H](O)[C@H](OC(=O)/C=C/c3ccc(O)cc3)C2)cc1 (stereo not given in full) | 31.6% | > 64 µg/mL | > 64 µg/mL | > 64 µg/mL | 
CCCCCCCCOc1ccc(NC(=O)[C@@]2(O)C[C@@H](OC(=O)/C=C/c3ccc(O)c(O)c3)[C@@H]3OC(C)(C)O[C@@H]3C2)cc1 | 100% | 2 µg/mL (≈ 3.35 µM) | 16 µg/mL (≈ 26.8 µM) | > 64 µg/mL | 
CCCCCCCCOc1ccc(NC(=O)C(NC(=O)[C@@]2(O)C[C@@H](OC(=O)/C=C/c3ccc(O)c(O)c3)[C@@H]3OC(C)(C)O[C@@H]3C2)C(C)OC(C)(C)C)cc1 (stereo not given in full) | 6.2% | 4 µg/mL (≈ 5.3 µM) | 32 µg/mL (≈ 42.4 µM) | > 64 µg/mL | 
CCCCCCCCOc1ccc(NC(=O)C(CC(=O)OC(C)(C)C)NC(=O)[C@]2(O)C[C@@H](O)[C@@H](O)[C@H](OC(=O)/C=C/c3ccc(O)c(O)c3)C2)cc1 (stereo not given in full) | 37.5% | 2 µg/mL (≈ 2.74 µM) | 2 µg/mL (≈ 2.74 µM) | > 64 µg/mL | 
CCCCCCCCOc1ccc(NC(=O)C(COC(C)(C)C)NC(=O)[C@]2(O)C[C@@H](O)[C@@H](O)[C@H](OC(=O)/C=C/c3ccc(O)c(O)c3)C2)cc1 (stereo not given in full) | 31.1% | 2 µg/mL (≈ 2.85 µM) | 4 µg/mL (≈ 5.71 µM) | > 64 µg/mL | 
CCCCCCCCOc1ccc(NC(=O)C(CCCNC(=O)OC(C)(C)C)NC(=O)[C@]2(O)C[C@@H](O)[C@@H](O)[C@H](OC(=O)/C=C/c3ccc(O)c(O)c3)C2)cc1 (stereo not given in full) | 25% | 1 µg/mL (≈ 1.3 µM) | 2 µg/mL (≈ 2.59 µM) | > 64 µg/mL | 
CCCCCCCCOc1ccc(NC(=O)C(CCCN)NC(=O)[C@]2(O)C[C@@H](O)[C@@H](O)[C@H](OC(=O)/C=C/c3ccc(O)cc3)C2)cc1 (stereo not given in full) | 100% | 4 µg/mL (≈ 6.1 µM) | 8 µg/mL (≈ 12.2 µM) | 32 µg/mL (≈ 48.8 µM) | 
CCCCCCCCOc1ccc(NC(=O)C(CC(=O)OC(C)(C)C)NC(=O)[C@@]2(O)C[C@@H](OC(=O)/C=C/c3ccc(O)c(O)c3)[C@@H]3OC(C)(C)O[C@@H]3C2)cc1 (stereo not given in full) | 56.2% | 2 µg/mL (≈ 2.6 µM) | > 64 µg/mL | > 64 µg/mL | 
CCCCCCCCOc1ccc(NC(=O)C(CCCNC(=O)OC(C)(C)C)NC(=O)[C@@]2(O)C[C@@H](OC(=O)/C=C/c3ccc(O)c(O)c3)[C@@H]3OC(C)(C)O[C@@H]3C2)cc1 (stereo not given in full) | 12.5% | 2 µg/mL (≈ 2.46 µM) | > 64 µg/mL | > 64 µg/mL | 
CCCCCCCCOc1ccc(NC(=O)C(NC(=O)[C@]2(O)C[C@@H](O)[C@@H](O)[C@H](OC(=O)/C=C/c3ccc(O)c(O)c3)C2)C(C)O)cc1 (stereo not given in full) | 12.5% | 2 µg/mL (≈ 3.04 µM) | 8 µg/mL (≈ 12.1 µM) | > 64 µg/mL | 2 µg/mL (≈ 3.04 µM)
CCCCCCCCOc1ccc(NC(=O)C(CCCN)NC(=O)[C@]2(O)C[C@@H](O)[C@@H](O)[C@H](OC(=O)/C=C/c3ccc(O)c(O)c3)C2)cc1 (stereo not given in full) | 37.5% | 1 µg/mL (≈ 1.49 µM) | 4 µg/mL (≈ 5.95 µM) | 16 µg/mL (≈ 23.8 µM) | 
CCCCCCCCOc1ccc(NC(=O)C(CO)NC(=O)[C@]2(O)C[C@@H](O)[C@@H](O)[C@H](OC(=O)/C=C/c3ccc(O)c(O)c3)C2)cc1 (stereo not given in full) | 18.8% | 4 µg/mL (≈ 6.2 µM) | > 64 µg/mL | > 64 µg/mL | 
CCCCCCCCOc1ccc(NC(=O)C(NC(=O)[C@]2(O)C[C@@H](O)[C@@H](O)[C@H](OC(=O)/C=C/c3ccc(O)c(O)c3)C2)C(C)OC(C)(C)C)cc1 (stereo not given in full) | 50% | 1 µg/mL (≈ 1.4 µM) | 2 µg/mL (≈ 2.8 µM) | > 64 µg/mL | 2 µg/mL (≈ 2.8 µM)
CCCCCCCCOc1ccc(NC(=O)C(CC(=O)O)NC(=O)[C@]2(O)C[C@@H](O)[C@@H](O)[C@H](OC(=O)/C=C/c3ccc(O)c(O)c3)C2)cc1 (stereo not given in full) | 6.3% | 16 µg/mL (≈ 23.8 µM) | 64 µg/mL (≈ 95.1 µM) | > 64 µg/mL | 
CCCCCCCCOc1ccc(NC(=O)C(COC(C)(C)C)NC(=O)[C@@]2(O)C[C@@H](OC(=O)/C=C/c3ccc(O)c(O)c3)[C@@H]3OC(C)(C)O[C@@H]3C2)cc1 (stereo not given in full) | 31.3% | 2 µg/mL (≈ 2.7 µM) | 32 µg/mL (≈ 43.2 µM) | > 64 µg/mL | 
CCCCCCCCOc1ccc(NC(=O)[C@]2(O)C[C@@H](O)[C@@H](O)[C@H](OC(=O)/C=C/c3ccc(O)c(O)c3)C2)cc1 | 50% | 2 µg/mL (≈ 3.59 µM) | 8 µg/mL (≈ 14.3 µM) | > 64 µg/mL | 
C[C@@H]1[C@H](O)[C@@H](C)/C=C/C=C/C=C/C=C/C=C/C=C/C=C/[C@H](O[C@@H]2O[C@H](C)[C@@H](O)[C@H](N)[C@@H]2O)C[C@@H]2O[C@](O)(C[C@@H](O)C[C@@H](O)[C@H](O)CC[C@@H](O)C[C@@H](O)CC(=O)O[C@H]1C)C[C@H](O)[C@H]2C(=O)O [AMPHOTERICIN B] |  |  | 0.5 µg/mL (≈ 0.541 µM) |  | 
O=C(/C=C/c1ccc(O)c(O)c1)O[C@@H]1C[C@](O)(C(=O)O)C[C@@H](O)[C@H]1O [CHLOROGENIC ACID] | 100% |  | > 64 µg/mL |  | > 64 µg/mL
OC(Cn1cncn1)(Cn1cncn1)c1ccc(F)cc1F [FLUCONAZOLE] |  | 0.5 µg/mL (≈ 1.63 µM) | 0.25 µg/mL (≈ 0.816 µM) | > 64 µg/mL | 
